One data set relates to K562. As to the kind of experiment: Cytotoxicity against human K562 cells at 30 uM after 72 hrs by MTT assay. The data set is classed as cell-based. Conditions: k562, 72 h. A general note: Tetrazolium assays rely on reduction of a dye to a coloured formazan, in cell work by metabolically active cells.
In another data set the test system is HCT-116. In words: Cytotoxicity against human HCT116 cells at 30 uM after 72 hrs by MTT assay. The data set is classed as cell-based. Conditions: hct-116, 72 h.
For another data set, the system named is HL-60. As to the kind of experiment: Cytotoxicity against human HL60 cells at 30 uM after 72 hrs by MTT assay. The data set is classed as cell-based. Conditions: hl-60, 72 h.
The subject of a further data set is HeLa. As to the kind of experiment: Cytotoxicity against human HeLa cells at 30 uM after 72 hrs by MTT assay. The data set is classed as cell-based.
The subject of the next data set is HepG2. As to the kind of experiment: Lipid lowering activity in human HepG2 cells assessed as reduction in oleic acid-induced lipid accumulation at 10 uM after 24 hrs by oil red O staining based spectrophotometric method. Type of data set: functional, cell-based. The gist of the method: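 HepG2 cells in log phase seeded at 1.2 × 10^4 cells/well, grown 12 h to 70–80% confluence, then serum-starved 12 h in serum-free DMEM. Oleic acid added (final 80 μM) with test agent or simvastatin (final 10 μM), 24 h. Blank: DMEM only; OA alone as negative control. Cells fixed in 4% paraformaldehyde, rinsed with 60% 2-propanol, stained with 0.3% Oil Red O for 1 h, dye dissolved in DMSO, OD 358 nm; ≥3 experiments, mean ± SEM.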

Molecules are shown by their SMILES. The source made the active and inactive calls. No cut-off for these calls is given here.

For `COc1c(O)c(O)c(C)c(S(C)(=O)=O)c1O`, the Activity result in the data set with K562, with HCT-116, in the data set with HL-60 and with HeLa was “Non-Toxic” each time.
In the case of `COc1cc(S(C)(=O)=O)cc2c(=O)oc3cc(CO)cc(O)c3c(=O)c12`, the Activity result with K562, in the data set with HCT-116, in the data set with HL-60 and in the data set on HeLa was “Non-Toxic” throughout. The outcome in the data set with HepG2 was Active.
Consider `COc1c(O)ccc2c(=O)oc3cc(CO)cc(O)c3c(=O)c12`, for which the Activity entry in the data set with K562, in the data set on HCT-116, in the data set on HL-60 and in the data set with HeLa was “Non-Toxic” throughout.
Regarding `CCC(C)(C)C(=O)O[C@H]1C[C@@H](C)C=C2C=C[C@H](C)[C@H](CC[C@@H]3C[C@@H](O)CC(=O)O3)[C@H]21`, in the data set with HepG2, the result was Active.

The record behind these values is ChEMBL document CHEMBL4480417, “Methylsulfonylated Polyketides Produced by Neosartorya udagawae HDN13-313 via Exogenous Addition of Small Molecules” (J Nat Prod, 2019).
